In ChEMBL document CHEMBL3351959, “Antinociceptive and antidepressant-like action of endomorphin-2 analogs with proline surrogates in position 2” (Bioorg Med Chem, 2014):
The source made the active and inactive calls.

What was measured:
Mu-type opioid receptor = Mu-type opioid receptor (Rattus norvegicus, UniProt P33535); assay: Displacement of [3H]DAMGO from MOR in rat brain membranes; format: cell membranes, Membrane
Outline: (§1)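 Competitive binding on rat brain membranes: displacement of [³H]DAMGO (MOR) or [³H][Ile5,6]deltorphin-2 (DOR), reported as IC50. Three independent experiments, each run in duplicate, given as mean ± SEM. The DOR/MOR ratio is calculated from these IC50 values.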

[1] = molecular target: Delta-type opioid receptor (Rattus norvegicus, UniProt P33533); assay: Displacement of [3H](Ile5,6)deltorphin-2 from DOR in rat brain membranes; format: cell membranes, Membrane; outline: as §1
Sequence of Delta-type opioid receptor (P33533 whole entry): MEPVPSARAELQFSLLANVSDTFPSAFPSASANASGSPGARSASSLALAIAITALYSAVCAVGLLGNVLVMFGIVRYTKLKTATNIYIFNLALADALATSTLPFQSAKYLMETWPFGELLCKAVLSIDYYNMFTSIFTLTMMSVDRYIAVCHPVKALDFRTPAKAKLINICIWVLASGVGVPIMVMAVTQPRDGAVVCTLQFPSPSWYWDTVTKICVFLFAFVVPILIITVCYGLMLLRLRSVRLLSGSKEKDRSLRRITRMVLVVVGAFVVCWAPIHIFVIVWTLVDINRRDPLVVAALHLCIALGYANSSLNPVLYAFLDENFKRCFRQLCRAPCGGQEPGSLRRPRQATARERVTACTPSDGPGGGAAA

[2] = molecular target: Kappa-type opioid receptor (Cavia porcellus, UniProt P41144); assay: Displacement of [3H]nor-BNI from KOR in guinea pig brain membranes; format: cell membranes, Membrane
Sequence of Kappa-type opioid receptor (P41144 whole entry): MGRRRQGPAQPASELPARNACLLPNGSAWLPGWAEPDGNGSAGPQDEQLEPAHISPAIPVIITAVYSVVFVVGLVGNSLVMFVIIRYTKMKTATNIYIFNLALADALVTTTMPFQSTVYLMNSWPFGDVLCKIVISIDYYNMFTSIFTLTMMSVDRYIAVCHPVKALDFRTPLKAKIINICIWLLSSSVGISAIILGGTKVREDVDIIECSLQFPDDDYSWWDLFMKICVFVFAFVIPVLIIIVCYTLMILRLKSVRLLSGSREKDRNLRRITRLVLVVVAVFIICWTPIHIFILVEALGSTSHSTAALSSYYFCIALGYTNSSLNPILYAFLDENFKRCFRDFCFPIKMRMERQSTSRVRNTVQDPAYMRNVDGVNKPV

Rattus norvegicus [3] = organism: Rattus norvegicus; assay: Selectivity ratio of IC50 for DOR in rat brain membranes to IC50 for MOR in rat brain membranes; format: cell membranes; outline: as §1
Rattus norvegicus [4] = organism: Rattus norvegicus; assay: Selectivity ratio of IC50 for KOR in guinea pig brain membranes to IC50 for MOR in rat brain membranes; format: cell membranes
Outline: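 Ratio of the KOR IC50, from displacement of [³H]nor-BNI in guinea pig brain membranes, to the MOR IC50, from displacement of [³H]DAMGO in rat brain membranes. Three independent experiments in duplicate.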

[5] = Half life in rat brain homogenate by RP-HPLC analysis; format: ADME, tissue-based
Outline: (§2)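 Peptides are incubated at 37 °C with rat brain homogenate as the protease source. Samples taken at 0, 7.5, 15, 22.5, 30 and 60 min are analysed by RP-HPLC to derive the degradation rate constant k and the half-life. Three independent experiments in duplicate; mean ± SEM.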

Mus musculus [6] = assay: Antinociceptive activity in mouse assessed as inhibition of EM-2-induced jumping at 3 ug, icv by hot-plate test; format: functional, organism-based
Outline: (§3)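 Hot-plate test in mice. Peptides are dissolved in DMSO, diluted with saline and given icv into the left ventricle (0.1–10 µg/animal). The read-out is latency to jumping, expressed as %MPE = (test − control latency)/(cut-off − control latency) × 100, with a 240 s cut-off. 10 mice per group.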

Mus musculus [7] = assay: Antidepressant activity in mouse assessed as reduction in immobility time at 3 ug, icv measured 10 mins post-dose by forced swim test; format: functional, organism-based
Outline: (§4)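 Mice given a vehicle or peptide icv, then 20 min before testing kept in small individual cages at 22 ± 1 °C. The test begins 10 min after injection: groups of four swim for 6 min in Plexiglas cylinders (14 cm internal diameter) holding water at 22 ± 1 °C to 12 cm depth. Total immobility is scored by an automated system. Dose range 0.3–10 µg/animal; 10 mice per group.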

Mus musculus [8] = assay: Toxicity in mouse assessed as mortality at >3 ug, icv; format: organism-based; conditions: in vivo, icv_or_intrathecal
Mus musculus [9] = assay: Toxicity in mouse assessed as increase in immobility time at >3 ug, icv by forced swim test; format: organism-based; conditions: in vivo, icv_or_intrathecal
Brain = assay: Stability in rat brain homogenate assessed as degradation rate constant measured up to 60 mins by RP-HPLC analysis; format: ADME, tissue-based; conditions: 1 h; outline: as §2
Mus musculus [10] = assay: Antidepressant activity in mouse assessed as reduction in immobility time at 3 ug, icv measured 10 mins post-dose by tail suspension test; format: functional, organism-based
Outline: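 Tail suspension: mice held 20 min beforehand in small individual cages. Ten minutes after an icv injection of vehicle or peptide (3 µg/animal), each mouse is suspended by the tail with adhesive tape and immobility is recorded. 10 mice per group.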

Mus musculus [11] = assay: Antinociceptive activity in mouse assessed as inhibition of EM-2-induced jumping at 1 ug, icv by hot-plate test; format: functional, organism-based
Mus musculus [12] = assay: Antinociceptive activity in icv dosed mouse assessed as inhibition of EM-2-induced jumping by hot-plate test; format: functional, organism-based; outline: as §3
Mus musculus [13] = assay: Antinociceptive activity in mouse assessed as inhibition of EM-2-induced jumping at 3 ug, icv co-administered with beta-funaltrexamine by hot-plate test; format: functional, organism-based
Outline: (§5)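 Hot-plate jumping latency in mice given the peptide at 3 µg/animal icv together with β-FNA (1 µg/animal), naltrindole (1 µg/animal) or nor-BNI (5 µg/animal, per the figure legend). Result is expressed as %MPE with a 240 s cut-off; 10 mice per group; one-way ANOVA with Student–Newman–Keuls.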

Mus musculus [14] = assay: Antinociceptive activity in mouse assessed as inhibition of EM-2-induced jumping at 3 ug, icv co-administered with naltrindole by hot-plate test; format: functional, organism-based; outline: as §5
Mus musculus [15] = assay: Antinociceptive activity in mouse assessed as inhibition of EM-2-induced jumping at 3 ug, icv co-administered with nor-binaltorphimine by hot-plate test; format: functional, organism-based; outline: as §5
Mus musculus [16] = assay: Antidepressant activity in icv dosed mouse assessed as reduction in immobility time measured 10 mins post-dose by forced swim test; format: functional, organism-based; outline: as §4
Mus musculus [17] = assay: Antidepressant activity in mouse assessed as reduction in immobility time at 3 ug, icv co-administered with beta-funaltrexamine measured 10 mins post-dose by forced swim test; format: functional, organism-based
Outline: (§6)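 Forced swim test in mice with the peptide at 3 µg/animal icv, co-injected with β-FNA (1 µg/animal), naltrindole (1 µg/animal) or nor-BNI (5 µg/animal). Swim starts 10 min after injection; 6-min session in water at 22 ± 1 °C; automated scoring of total immobility; 10 mice per group.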

Mus musculus [18] = assay: Antidepressant activity in mouse assessed as reduction in immobility time at 3 ug, icv co-administered with naltrindole measured 10 mins post-dose by forced swim test; format: functional, organism-based; outline: as §6
Mus musculus [19] = assay: Antidepressant activity in mouse assessed as reduction in immobility time at 3 ug, icv co-administered with nor-binaltorphimine measured 10 mins post-dose by forced swim test; format: functional, organism-based; outline: as §6
Mus musculus [20] = assay: Antidepressant-like activity in mouse assessed as horizontal locomotor activity at 3 ug, icv measured […] post-dose by locomotor activity assay; format: organism-based; conditions: in vivo, icv_or_intrathecal, 20 min
Mus musculus [21] = assay: Antidepressant activity in mouse assessed as reduction in immobility time at 3 to 10 ug, icv measured 10 mins post-dose by forced swim test; format: functional, organism-based; outline: as §4

Sequence of Mu-type opioid receptor (P33535 whole entry): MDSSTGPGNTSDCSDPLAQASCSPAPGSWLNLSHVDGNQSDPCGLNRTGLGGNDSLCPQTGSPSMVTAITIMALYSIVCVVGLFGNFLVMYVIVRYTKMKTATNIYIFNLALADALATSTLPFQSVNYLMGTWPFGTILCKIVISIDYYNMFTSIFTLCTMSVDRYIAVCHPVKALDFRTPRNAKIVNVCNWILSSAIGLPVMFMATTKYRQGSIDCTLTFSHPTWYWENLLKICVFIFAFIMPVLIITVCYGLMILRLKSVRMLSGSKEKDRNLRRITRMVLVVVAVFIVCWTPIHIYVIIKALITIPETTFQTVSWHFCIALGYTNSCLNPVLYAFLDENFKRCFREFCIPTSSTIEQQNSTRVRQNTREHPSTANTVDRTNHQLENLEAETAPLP

Row | SMILES | IC50 (Mu-type opioid receptor) [nM] | IC50 [1] [nM] | IC50 [2] [nM] | Ratio IC50 (Rattus norvegicus [3]) | Ratio IC50 (Rattus norvegicus [4]) | half-life [5] [min] | K (Brain) [min⁻¹] | Activity (Mus musculus [10]) | inhibition (Mus musculus [11]) | also measured
1 | NC(=O)[C@H](Cc1ccccc1)NC(=O)[C@H](Cc1ccccc1)NC(=O)[C@@H]1CN(C(=O)[C@@H](N)Cc2ccc(O)cc2)C[C@H]1c1ccccc1 (mixture of isomers) | 2.91 | > 1000 | > 1000 | > 1000 | > 1000 | 38.3 | 0.018 | inactive |  | inhibition (Mus musculus [6]): inactive; Activity (Mus musculus [7]): inactive; Activity (Mus musculus [8]): Toxic; Activity (Mus musculus [9]): Toxic
2 | Oc1ccc2c3c1O[C@H]1c4[nH]c5ccccc5c4C[C@@]4(O)[C@@H](C2)N(CC2CC2)CC[C@]314 |  |  |  |  |  |  |  |  | inactive | 
3 | NC(=O)[C@H](Cc1ccccc1)NC(=O)[C@H](Cc1ccccc1)NC(=O)[C@H]1CN(C(=O)[C@@H](N)Cc2ccc(O)cc2)C[C@@H]1c1ccccc1 (mixture of isomers) | 0.85 | 9.06 | 27.1 | 10.7 | 31.9 | 32.5 | 0.0212 | Active |  | inhibition (Mus musculus [12]): Dose-dependent effect; inhibition (Mus musculus [13]): inactive; inhibition (Mus musculus [14]): Active; inhibition (Mus musculus [15]): Active; Activity (Mus musculus [16]): Dose-dependent effect; Activity (Mus musculus [17]): Active; Activity (Mus musculus [18]): inactive; Activity (Mus musculus [19]): inactive; Activity (Mus musculus [20]): Non-toxic; Activity (Mus musculus [21]): Active
4 | COC(=O)/C=C/C(=O)N[C@@H]1CC[C@@]2(O)[C@H]3Cc4ccc(O)c5c4[C@@]2(CCN3CC2CC2)[C@H]1O5 |  |  |  |  |  |  |  |  | inactive | 
5 | Oc1ccc2c3c1O[C@H]1c4[nH]c5c(c4C[C@@]4(O)[C@@H](C2)N(CC2CC2)CC[C@]314)C[C@@]1(O)[C@H]2Cc3ccc(O)c4c3[C@@]1(CCN2CC1CC1)[C@H]5O4 |  |  |  |  |  |  |  |  | inactive | 
6 | NC(=O)[C@H](Cc1ccccc1)NC(=O)[C@H](Cc1ccccc1)NC(=O)[C@@H]1CCCN1C(=O)[C@@H](N)Cc1ccc(O)cc1 [ENDOMORPHIN 2] |  |  |  |  |  | 6 |  |  |  | 
